RAM inhibit = blocks the yeast RAM network. 1.8% of 190,000 active. S. cerevisiae dse1pr::URA3 reporter, 5-FOA growth OD615, 2 d; analog-sensitive cbk1-as2 kinase mutant strain. AID 868. inhibition, % at 50 µM;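 active = inhibition above a set limit, 3 SD over mean compound inhibition, cut at about 8.4% in these data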;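 note: 0% = DMSO-only wells with no growth and 100% = 10 µM 1-NA-PP1 full growth; inhibition rescues growth on 5-FOA so higher OD means more RAM inhibition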
Cl transport mod = KCC2 (human) Cl- transport modulation; B-score of Tl+ flux slope (higher = more flux/activation; lower = inhibition) at 10 µM; AID 1456; KCC2 cells, thallium flux FluoZin-2 fluorescence; Q9H2X9; 2.2% of 190,000 active;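 active = thallium flux slope and its plate-corrected score both differing from the plate sample mean at a set confidence after two filtering rounds, in either direction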;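 note: slope of fluorescence scaled to starting intensity during 10 to 20 s after thallium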
Yeast lifespan up = extends the lifespan of yeast; S. cerevisiae growth with nicotinamide, OD615; deaD strain in restrictive glucose medium; inhibition of the nicotinamide effect, % at 10 µM; 0.68% of 130,000 active; AID 775;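 active = inhibition above a set limit, placed 3 SD over the median of all compounds, cut at about 26% in these data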;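 note: 0% = nicotinamide-treated wells and 100% = cells grown without nicotinamide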
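Assay system: DeaD-strain S. cerevisiae. Medium: CSMM-D glucose medium, restrictive. Reagent: nicotinamide, 1.5 mM, co-present with compound. Compound: 10 µM single point, 0.25% DMSO. Schedule: culture preincubation 4 h, compound exposure 48 h, both 30 °C. Detection: absorbance at 615 nm.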
WT yeast gro inh = growth inhibition of WT yeast, mitochondrial fusion screen. mitochondrial fusion phenotypic screen, WT strain. inhibition, % at 10 µM. 2.1% of 190,000 active; in the data active = inhibition above about 58%; tested in S. cerevisiae
BB579 growth dn = reduces growth of yeast BB579 in restrictive medium; S. cerevisiae BB579 growth, OD615, 48 h; inhibition, % at 10 µM; 0.51% of 140,000 active; AID 804;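 active = inhibition above a set limit, 3 SD over the mean compound inhibition, cut at about 44% in these data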
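Material: Saccharomyces cerevisiae DeaD strain BB579, replicative lifespan model yeast; buffer or medium: CSMM-D restrictive synthetic medium containing dextrose (glucose); compound: 10 µM single dose, DMSO 0.25%; timing: 48 h compound exposure at 30 °C after 4 h preincubation; signal: turbidity as optical density at 615 nm; benchmarks: positive control amphotericin B 10 µg/mL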
The depositor's hits bear a star; . = not tested or not shown; ! = not confirmed by another sample. The list is not random: actives were taken first. Their share in the collection is about 5.5%.

SMILES	RAM inhibit	Cl transport mod	Yeast lifespan up	WT yeast gro inh	BB579 growth dn
CCN(CC)c1ccc(N=Cc2c(O)n(-c3ccc(Cl)cc3)c(=O)[nH]c2=O)cc1	11*	1	-18	17	-19
CCCCn1c(=O)c(C=Nc2ccc(Cl)cc2)c(O)n(Cc2ccco2)c1=O	8.5*	-1.1	1	26	-58
CN(C(=O)CNC(=O)OCc1ccccc1)c1ccc(Br)cc1C(=O)c1ccccc1Cl	7	-1	4	47	-68
CCCC(CCC)C(=O)OC[N+](C)(C)CCOC(=O)C(O)(c1ccccc1)C1CCCC1 (stereo unspecified)	1	.	.	19	.
CNC(=O)c1cccn(Cc2ccc(C(F)(F)F)cc2)c1=O	2	-0.0051	.	5	.
CCN1C(=O)C(=Cc2cc(C)n(C3CC3)c2C)C(=O)N(CC)C1=S	4	1.5	1	13	-53
c1nc2nc3c(c(N4CCNCC4)n2n1)CCCC3	.	0.019	.	.	.
Cc1cc(C=C2C(=O)NC(=S)NC2=O)c(C)n1-c1ccc2c(c1)OCO2	8	1.2	39*	-8	-39
CCC(=NCc1ccc2c(c1)OCO2)c1c(O)n(C2CCCCC2)c(=O)[nH]c1=O	4	-0.53	-5	62*	-37
C#CCN(C)[C@H](C)Cc1ccccc1	.	0.067	.	-1	.
CNS(=O)(=O)c1ccc(N=Cc2c(O)n(-c3ccccc3)c(=O)[nH]c2=O)cc1	9.4*	0.12	.	-23	.
CNS(=O)(=O)c1ccc(N=Cc2c(O)n(-c3cccc(C)c3)c(=O)[nH]c2=O)cc1	1	0.012	.	-3	.
Cc1cccc(NP(=O)(Oc2ccccc2F)Oc2ccccc2F)c1C	8.7*	0.31	13	35	4
CC/C(=C\C=C\[C@@H]1C=C[C@@H]2CCC[C@H]2[C@@H]1C(=O)c1ccc[nH]1)[C@@H]1O[C@@H]([C@@H](C)C(=O)O)CC[C@@H]1C	2	3.4*	.	81*	-28
CC1=NN(c2ccccc2)C(=O)/C1=C/c1c(O)[nH]c(=S)[nH]c1=O	2	.	-10	76*	-22
CN1CC[C@]2(c3cccc(O)c3)Cc3nc4ccccc4cc3C[C@H]2C1	.	-1.1	.	-5	.
CN=C(SCc1cc2c(cc1Cl)OCO2)c1c(O)n(C)c(=O)n(C)c1=O	-1	.	56*	-14	18
O=c1c2ccccc2nc(CSc2ncnc3nc[nH]c23)n1-c1ccccc1Cl	10*	-0.3	.	-3	-2
N#CSCC(=O)N1c2ccccc2CCc2ccccc21	1	2.3	43*	1	-51
O=C1NC(=O)N(Cc2ccco2)C(=O)/C1=C/c1cccn1CCOc1ccccc1Cl	8.7*	0.83	5	-12	-19
O=c1[nH]sc2cc(F)ccc12	1	1.6	.	73*	.
CN1CCN(Cc2nnc3n2-c2ccc(Cl)cc2C(c2ccccc2)=NC3)CC1	0	-0.0087	-1	7	-4
COc1cc(-n2c(=S)[nH]c3ccccc3c2=O)c(Cl)cc1Cl	3	.	-13	-17	-26
Nc1c(C(=O)NCCc2ccccc2)c2nc3ccccc3nc2n1CCN1CCOCC1	-1	.	-35	3	99*
CC(C)Oc1cc(-n2c(=S)[nH]c3ccccc3c2=O)c(Cl)cc1Cl	3	.	-10	60*	12
SMILES	RAM inhibit	Cl transport mod	Yeast lifespan up	WT yeast gro inh	BB579 growth dn
Cc1cc2c(C(C)C)c(O)c(O)c(C=O)c2c(O)c1-c1c(C)cc2c(C(C)C)c(O)c(O)c(C=O)c2c1O	6	-7.2*!	19	-9	-54
CC(C)COc1ccc(C2(C#N)CC[N+](C)(C)CC2)cc1	1	.	-23	6	-6
Cc1ccc(NP(=O)(Oc2ccccc2F)Oc2ccccc2F)cc1	8	.	17	6	-50
Cc1oc(-c2ccccc2Cl)nc1CN1C(=O)CN=C(c2ccccc2)c2ccccc21	-1	-1.3	11	71*	-42
CCc1c(C)nc(N)nc1N1N=C1SCC(N)=O	1	1.7	3	-4	-19
O=C(COc1ccc2ccccc2c1)N1CCN(CC2CC3C=CC2C3)CC1 (stereo unspecified)	2	.	-13	-3	-58
COc1ccc(NC(=S)NC(NC(=O)CF)C(Cl)(Cl)Cl)cc1[N+](=O)[O-] (stereo unspecified)	1	-0.086	.	2	.
COc1ccccc1N1CCN(Cc2ccc(Cl)cc2Cl)CC1	0	0.17	-8	38	9
CCc1ccc(NP(=O)(Oc2ccccc2F)Oc2ccccc2F)cc1	7	0.43	.	62*	.
Cc1ccc(S(=O)(=O)NC(CC(=O)N2CCC3(CC2)OCCO3)c2ccco2)cc1 (stereo unspecified)	1	0.6	-7	18	-34
COc1ccc(C(=O)C(C)(C)NO)cc1	-1	1.1	9	-7	52*
COCCOC(=O)c1c(C)oc2ccc(OC(=O)N(C)C)cc12	2	-0.58	-23	16	-32
CCCN(CC#CCOc1ccc(OC)cc1)CCC	3	1	-9	-2	-7
C=CCn1c(O)c(C=NCCCn2ccnc2)c(=O)[nH]c1=O	.	0.63	.	.	.
Clc1ccc2c(c1)C(c1ccccc1Cl)=NCc1nnc(N3CCN(CCOc4ccccc4)CC3)n1-2	1	-2.4	18	60*	-9
O=C(NCCN1CCCCC1)c1ccc(Cl)nc1Cl	1	.	.	-11	.
Cc1c2ccncc2c(C)c2c1[nH]c1ccccc12	-1	3	-8	66*	100*
CCN1C(=O)C(=Cc2ccc(C)s2)C(=O)N(CC)C1=S	9.5*	0.88	66*	-1	-19
S=C1CN=C(c2ccccc2Cl)c2cc(Cl)ccc2N1	1	5.8*	.	-19	-33
Cn1c(O)c(/C=C/C=Nc2ccccc2)c(=O)n(C)c1=S	5	-2.3	3	-7	-16
CCOc1ccc(NC(=O)c2c(C)nn(Cc3ccccc3)c2Cl)cc1	2	-0.71	-3	-6	-16
CN1CCN(CC(=O)Nc2ccc([N+](=O)[O-])cc2C(=O)c2ccccc2)CC1	2	-1.2	.	11	.
Cn1c(O)c(C(=Nc2ccccc2)SCc2ccc(Cl)cc2)c(=O)n(C)c1=O	.	-0.0074	.	.	.
C/C(=N\N1CCN(C)CC1)c1c(O)n(Cc2ccccc2)c(=O)[nH]c1=O	1	1.4	-3	15	-30
CC(C)n1c(=O)c(C=Nc2ccc(S(N)(=O)=O)cc2)c(O)n(Cc2ccco2)c1=O	2	0.7	-6	-12	-14
O=C(Nc1ccc(C(F)(F)F)cc1)c1cccn(Cc2ccc3c(c2)OC(F)(F)O3)c1=O	10*	.	-5	44	-94
O=P1(NCCCn2cc[n+](Cc3nc4ccccc4[nH]3)c2)C=C(c2ccccc2)OC(c2ccccc2)=C1	.	-1.5	.	.	.
Clc1ccc2c(c1)C(c1ccccc1Cl)=NCc1nnc(N3CCN(CCSc4ccccc4)CC3)n1-2	1	.	-7	76*	-31

Screening results: PubChem, several laboratories
